Columns and labels:
[1] = Ratio of growth inhibitory activity against human Jurkat leukemia cell line (JLD- resistant to doxorubicin) to that of Jurkat leukemia cell line; assay type: functional
Method in brief: (§1)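 Parent Jurkat (JL_C) cells and the amsacrine-resistant (JL_A) or doxorubicin-resistant (JL_D) sublines each seeded at 3.75 × 10³/well. Cultured 4 days with drug and read by sulforhodamine assay. The ratio is the subline IC50 divided by the JL_C IC50. Duplicate independent assays.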

Jurkat = test: Growth inhibitory activity against human Jurkat leukemia cell line (JLC); assay type: functional, cell-based
Method in brief: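 Human Jurkat leukemia (JL_C) cells seeded at 3.75 × 10³/well and grown 4 days with drug. Growth read by sulforhodamine assay. IC50 is the drug concentration that reduces cell number to 50% of control cultures. Independent assays run in duplicate.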

[2] = Ratio of growth inhibitory activity against human Jurkat leukemia cell line (JLA- resistant to amsacrine) to that of Jurkat leukemia cell line; assay type: functional; method in brief: as §1
[3] = system: Lewis lung carcinoma cell line; test: Growth inhibitory activity against murine Lewis lung carcinoma cell line; assay type: functional, cell-based; conditions: Mus musculus
Method in brief: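 Lewis lung carcinoma cells seeded at 10³/well and cultured 4 days with drug. Growth measured by sulforhodamine assay. IC50 is the concentration reducing cell number to 50% of control cultures. Independent duplicate assays.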

P388 = test: Growth inhibitory activity against murine P388 leukemia cells; assay type: functional, cell-based; conditions: Mus musculus
Method in brief: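 P388 murine leukemia cells plated at 4.5 × 10³/well and exposed to drug for 3 days. Growth read by [3H]TdR uptake. IC50 is the concentration reducing cell number to 50% of control. Independent assays done in duplicate.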

Mus musculus [4] = test: Number of mice(with Colon 38 tumors) cured after treatment of 2.6 mg/kg/day single dose out of 5 mice; assay type: functional
Method in brief: (§2)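 BDF1 mice bearing subcutaneous Colon 38 tumors (flank implants of 1 mm³ fragments) were treated at a diameter of about 4-6 mm. They received one intraperitoneal dose of the hydrochloride salt in distilled water, 0.01 mL/g. A cure is a mouse with no measurable tumor 20 days after treatment began, reported over the total mice per group.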

Mus musculus [5] = test: Number of mice(with Colon 38 tumors) cured after treatment of 3.9 mg/kg/day single dose out of 5 mice; assay type: functional; method in brief: as §2
Mus musculus [6] = test: In vivo antitumor activity against subcutaneous Colon 38 tumors in mice determined as delay in growth after 3.9 mg/kg/day single dose; assay type: functional
Method in brief: (§3)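 Colon 38 fragments (1 mm³) implanted subcutaneously in one flank of BDF1 mice. Treated at a tumor diameter of about 4-6 mm (7-8 days), five mice per group. A single intraperitoneal dose was given as the hydrochloride in distilled water, 0.01 mL/g. Calipers three times weekly, volume = 0.52a²b. Growth delay is the time for mean volume to reach 4-fold the pretreatment volume.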

Mus musculus [7] = test: In vivo antitumor activity against subcutaneous Colon 38 tumors in mice determined as delay in growth after 2.6 mg/kg/day single dose; assay type: functional; method in brief: as §3
Mus musculus [8] = test: In vivo antitumor activity against subcutaneous Colon 38 tumors in mice determined as delay in growth after 30 mg/kg/day single dose; assay type: functional
Mus musculus [9] = test: Number of mice(with Colon 38 tumors) cured after treatment of 30 mg/kg/day single dose out of 5 mice; assay type: functional
Mus musculus [10] = test: In vivo antitumor activity against subcutaneous Colon 38 tumors in mice determined as delay in growth after 65 mg/kg/day dose given as 2 times in a day for 2 days; assay type: functional
Mus musculus [11] = test: Number of mice(with Colon 38 tumors) cured after treatment of 65 mg/kg/day dose given as 2 times in a day for 2 days out of 5 mice; assay type: functional
Mus musculus [12] = test: In vivo antitumor activity against subcutaneous Colon 38 tumors in mice determined as delay in growth after 8.9 mg/kg/day single dose; assay type: functional; method in brief: as §3
Mus musculus [13] = test: Number of mice(with Colon 38 tumors) cured after treatment of 8.9 mg/kg/day single dose out of 5 mice; assay type: functional; method in brief: as §2
Mus musculus [14] = test: Number of mice(with Colon 38 tumors) cured after treatment of 5.9 mg/kg/day single dose out of 5 mice; assay type: functional; method in brief: as §2
Mus musculus [15] = test: In vivo antitumor activity against subcutaneous Colon 38 tumors in mice determined as delay in growth after 13.3 mg/kg/day single dose; assay type: functional; method in brief: as §3
Mus musculus [16] = test: Number of mice(with Colon 38 tumors) cured after treatment of 13.3 mg/kg/day single dose out of 5 mice; assay type: functional; method in brief: as §2
Mus musculus [17] = test: In vivo antitumor activity against subcutaneous Colon 38 tumors in mice determined as delay in growth after 5.9 mg/kg/day single dose; assay type: functional; method in brief: as §3
Mus musculus [18] = test: Number of mice(with Colon 38 tumors) cured after treatment of 3.9 mg/kg/day single dose out of 4 mice; assay type: functional; method in brief: as §2
Mus musculus [19] = test: Number of mice(with Colon 38 tumors) cured after treatment of 8.9 mg/kg/day single dose out of 4 mice; assay type: functional; method in brief: as §2
Mus musculus [20] = test: Number of mice(with Colon 38 tumors) cured after treatment of 5.9 mg/kg/day single dose out of 10 mice; assay type: functional; method in brief: as §2
Mus musculus [21] = test: In vivo antitumor activity against subcutaneous Colon 38 tumors in mice determined as delay in growth after 200 mg/kg/day dose given as 2 times in a day for 7 days; assay type: functional
Mus musculus [22] = test: Number of mice(with Colon 38 tumors) cured after treatment of 200 mg/kg/day dose given as 2 times in a day for 7 days out of 5 mice; assay type: functional
Mus musculus [23] = test: In vivo antitumor activity against subcutaneous Colon 38 tumors in mice determined as delay in growth after 13.3 mg/kg/day dose given as 3 times in a day for 4 days; assay type: functional
Mus musculus [24] = test: Number of mice(with Colon 38 tumors) cured after treatment of 13.3 mg/kg/day dose given as 3 times in a day for 4 days out of 5 mice; assay type: functional
Mus musculus [25] = test: In vivo antitumor activity against subcutaneous Colon 38 tumors in mice determined as delay in growth after 3.9 mg/kg/day dose given as 3 times in a day for 4 days; assay type: functional
Mus musculus [26] = test: Number of mice(with Colon 38 tumors) cured after treatment of 3.9 mg/kg/day dose given as 3 times in a day for 4 days out of 5 mice; assay type: functional
Mus musculus [27] = test: Number of mice(with Colon 38 tumors) cured after treatment of 2.6 mg/kg/day dose given as 3 times in a day for 4 days out of 5 mice; assay type: functional
Mus musculus [28] = test: In vivo antitumor activity against subcutaneous Colon 38 tumors in mice determined as delay in growth after 2.6 mg/kg/day dose given as 3 times in a day for 4 days; assay type: functional
Mus musculus [29] = test: Number of mice(with Colon 38 tumors) cured after treatment of 45 mg/kg/day dose given as 3 times in a day for 4 days out of 5 mice; assay type: functional
Mus musculus [30] = test: In vivo antitumor activity against subcutaneous Colon 38 tumors in mice determined as delay in growth after 45 mg/kg/day dose given as 3 times in a day for 4 days; assay type: functional
Mus musculus [31] = test: In vivo antitumor activity against subcutaneous Colon 38 tumors in mice determined as delay in growth after 65 mg/kg/day dose given as 3 times in a day for 4 days; assay type: functional
Mus musculus [32] = test: Number of mice(with Colon 38 tumors) cured after treatment of 65 mg/kg/day dose given as 3 times in a day for 4 days out of 5 mice; assay type: functional

IC50 (Jurkat) [nM] | IC50 [3] [nM] | IC50 (P388) [nM] | Structure (SMILES) | Ratio [1] | Ratio [2] | other results
123 | 50 | 54 | CN(C)CCNC(=O)c1cn(CCN(C)C)c(=O)c2cc3ccccc3nc12 | 1.1 | 0.8 | 
9.4 | 4.4 | 12 | COc1ccc(-n2cc(C(=O)NCCN(C)C)c3nc4c(C)cccc4cc3c2=O)cc1OC | 1.5 | 1.3 | Cures (Mus musculus [4]): 0; Cures (Mus musculus [5]): 4; Growth delay (Mus musculus [6]): >20 days; Growth delay (Mus musculus [7]): 16 days
26 | 10 | 11 | Cc1cccc2cc3c(O)ncc(C(=O)NCCN(C)C)c3nc12 | 2.6 | 1.9 | Growth delay (Mus musculus [8]): 14 days; Cures (Mus musculus [9]): 0
 |  |  | Cc1cc2c3c(cccc3n1)C(=O)c1cccc(C(=O)NCCN(C)C)c1-2 | 2.5 | 2.5 | Growth delay (Mus musculus [10]): >20 days; Cures (Mus musculus [11]): 5
 |  | 14 | CN(C)CCNC(=O)c1cn(C)c(=O)c2cc3ccccc3nc12 |  |  | 
1070 | 161 | 590 | Cc1cccc2cc3c(=O)n([C@@H](C)c4ccccc4)cc(C(=O)NCCN(C)C)c3nc12 | 1.1 | 0.8 | 
 |  | 2.4 | Cc1cccc2cc3c(NCCN(C)C)ncc(C(=O)NCCN(C)C)c3nc12 |  |  | Growth delay (Mus musculus [12]): 6 days; Cures (Mus musculus [13]): 0
51 | 15 | 14 | CCCCn1cc(C(=O)NCCN(C)C)c2nc3c(C)cccc3cc2c1=O | 3 | 2.3 | Cures (Mus musculus [14]): 0; Growth delay (Mus musculus [15]): >20 days; Cures (Mus musculus [16]): 5; Growth delay (Mus musculus [17]): 18 days
8.5 | 3.7 | 6.8 | Cc1cccc2cc3c(=O)n(CCN(C)C)cc(C(=O)NCCN(C)C)c3nc12 | 0.9 | 0.7 | Cures (Mus musculus [14]): 0; Growth delay (Mus musculus [17]): 14 days
6.7 | 1.7 | 2.1 | Cc1cccc2cc3c(=O)n(C)cc(C(=O)NCCN(C)C)c3nc12 | 7.9 | 5.6 | Cures (Mus musculus [18]): 4; Cures (Mus musculus [19]): 4; Growth delay (Mus musculus [12]): >20 days; Growth delay (Mus musculus [6]): >20 days; Cures (Mus musculus [20]): 10; Growth delay (Mus musculus [17]): >20 days
1 | 4.7 | 22 | Cc1cccc2cc3c(=O)n(CCN(C)CCCN(C)CCn4cc(C(=O)NCCN(C)C)c5nc6c(C)cccc6cc5c4=O)cc(C(=O)NCCN(C)C)c3nc12 | 0.4 | 0.3 | 
 |  | 71 | CN(C)CCNC(=O)c1cccc2cc3ccccc3nc12 |  |  | Growth delay (Mus musculus [21]): 13 days; Cures (Mus musculus [22]): 0
 |  |  | COc1cc(NS(C)(=O)=O)ccc1Nc1c2ccccc2nc2ccccc12 [AMSACRINE] |  |  | Growth delay (Mus musculus [23]): 2 days; Cures (Mus musculus [24]): 0
 |  |  | CC[C@@]1(O)C(=O)OCc2c1cc1n(c2=O)Cc2cc3ccccc3nc2-1 [CAMPTOTHECIN] | 1.4 | 2 | 
 |  |  | COc1cccc2c1C(=O)c1c(O)c3c(c(O)c1C2=O)C[C@@](O)(C(C)=O)C[C@@H]3O[C@H]1C[C@H](N)[C@H](O)[C@H](C)O1 [DAUNORUBICIN] |  |  | Growth delay (Mus musculus [25]): 0 days; Cures (Mus musculus [26]): 0
 |  |  | COc1cccc2c1C(=O)c1c(O)c3c(c(O)c1C2=O)C[C@@](O)(C(=O)CO)C[C@@H]3O[C@H]1C[C@H](N)[C@H](O)[C@H](C)O1 [DOXORUBICIN] | 13 | 4.4 | Cures (Mus musculus [27]): 0; Growth delay (Mus musculus [28]): 8 days
160 | 180 | 150 | COc1cc([C@@H]2c3cc4c(cc3[C@@H](O[C@@H]3O[C@@H]5CO[C@@H](C)O[C@H]5[C@H](O)[C@H]3O)[C@H]3COC(=O)[C@H]23)OCO4)cc(OC)c1O [ETOPOSIDE] | 90 | 13 | Cures (Mus musculus [29]): 0; Growth delay (Mus musculus [30]): 1.5 days
 |  |  | CCc1c2c(nc3ccc(OC(=O)N4CCC(N5CCCCC5)CC4)cc13)-c1cc3c(c(=O)n1C2)COC(=O)[C@]3(O)CC [IRINOTECAN] |  |  | Growth delay (Mus musculus [31]): 7 days; Cures (Mus musculus [32]): 0
 |  |  | O=C1c2c(O)ccc(O)c2C(=O)c2c(NCCNCCO)ccc(NCCNCCO)c21 [MITOXANTRONE] |  |  | Growth delay (Mus musculus [25]): 2 days; Cures (Mus musculus [26]): 0
